Source: ChEMBL document CHEMBL5046287 (J Med Chem, 2022)
Active and inactive are the calls of the source. The rule behind the calls is not given here.

Columns and labels:
PC-3 = assay: Antiproliferative activity against human PC-3 cells expressing ALDH1A1 and ALDH3A1 assessed as reduction in cell survival measured after 96 hrs by MTT assay; type: functional, cell-based; conditions: PC-3, 96 h
Method in brief: (§1)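 Adherent prostate cancer cells seeded in 96-well plates, left overnight at 37 °C, 5% CO2, 100% humidity, then exposed to compounds at 12.5–200 μM for 96 h. Read-out: MTT (0.5 mg/mL) added for 4 h at 37 °C, formazan dissolved in DMSO, absorbance at 540 nm. IC50 from five-dose screen.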

DU-145 = assay: Antiproliferative activity against human DU145 cells expressing ALDH1A1 assessed as reduction in cell survival measured after 96 hrs by MTT assay; type: functional, cell-based; conditions: DU-145, 96 h; method in brief: as §1
[1] = target: T1, Aldehyde dehydrogenase, dimeric NADP-preferring (Homo sapiens) (UniProt P30838); assay: Inhibition of N-terminal-His6 tagged recombinant human ALDH3A1 assessed as remaining enzyme activity by measuring fluorescence of NADPH using 4-NBA and NADP+ as substrate at 10 uM by fluorimetric analysis relative to control
T1 sequence (whole entry): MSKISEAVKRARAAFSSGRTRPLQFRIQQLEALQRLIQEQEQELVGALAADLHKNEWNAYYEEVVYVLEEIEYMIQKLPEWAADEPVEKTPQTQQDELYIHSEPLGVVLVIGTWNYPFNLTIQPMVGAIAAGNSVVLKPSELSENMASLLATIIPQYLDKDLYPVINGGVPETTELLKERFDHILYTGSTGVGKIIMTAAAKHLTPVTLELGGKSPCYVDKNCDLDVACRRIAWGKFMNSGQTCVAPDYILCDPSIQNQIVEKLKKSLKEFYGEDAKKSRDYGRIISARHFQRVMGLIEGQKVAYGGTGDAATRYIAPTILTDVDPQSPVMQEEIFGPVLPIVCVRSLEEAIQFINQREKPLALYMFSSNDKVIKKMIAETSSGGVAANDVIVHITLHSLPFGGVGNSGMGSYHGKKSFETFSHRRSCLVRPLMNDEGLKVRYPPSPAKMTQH
Method in brief: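 Single-point screen at 10 μM inhibitor, 1% DMSO final. Enzyme in 50 mM Tris–HCl, 5 mM DTT, pH 8.0, with 1 mM NADP+ and 4-NBA at 31 and 250 μM. NADPH fluorescence (ex 340/em 460 nm) or absorbance at 340 nm. Enzyme kept 50–100-fold below substrate; result is % remaining activity.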

LNCaP = assay: Antiproliferative activity against human LNCaP cells expressing ALDH1A3 assessed as reduction in cell survival measured after 96 hrs by MTT assay; type: functional, cell-based; method in brief: as §1
H488 [2] = assay: Cytotoxicity against human H488/14 RM cells assessed as reduction in cell viability incubated for 72 hrs by AlamarBlue staining based analysis; type: functional; conditions: dose 50-200 µM
Method in brief: (§2)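 Primary prostate epithelial cells (cancer from radical prostatectomy, BPH from transurethral resection) plated 5000 cells/well in SCM for 24 h at 37 °C, 5% CO2, then given inhibitor alone at 50 or 200 μM (200 mM DMSO stocks) for 72 h. Alamar Blue at 10% of volume for 1–4 h. Viability is % of DMSO control; triplicate, mean.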

H415 [3] = assay: Cytotoxicity against human H415/15 cells assessed as reduction in cell viability at 50 to 200 uM incubated for 72 hrs in presence of docetaxel by AlamarBlue staining based analysis; type: functional; conditions: dose 50-200 µM
Method in brief: (§3)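 Primary prostate epithelial cells (radical prostatectomy cancer or transurethral resection BPH) seeded at 5000 cells/well in SCM, 24 h at 37 °C, 5% CO2. Treated with inhibitor at 50 or 200 μM plus 1 nM docetaxel (DMSO stocks 200 mM) for 72 h. Alamar Blue added at 10% volume, 1–4 h at 37 °C. Viability is % of DMSO-treated control; triplicate, mean; paired two-tailed t-test.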

H568 [4] = assay: Cytotoxicity against human H568/15 RM cells assessed as reduction in cell viability at 50 to 200 uM incubated for 72 hrs in presence of docetaxel by AlamarBlue staining based analysis; type: functional; conditions: dose 50-200 µM; method in brief: as §3
H568 [5] = assay: Cytotoxicity against human H568/15 RM cells assessed as reduction in cell viability incubated for 72 hrs by AlamarBlue staining based analysis; type: functional; conditions: dose 50-200 µM; method in brief: as §2
H517 [6] = assay: Cytotoxicity against human H517/15 RM cells assessed as reduction in cell viability at 50 to 200 uM incubated for 72 hrs in presence of docetaxel by AlamarBlue staining based analysis; type: functional; conditions: dose 50-200 µM; method in brief: as §3
H431 [7] = assay: Cytotoxicity against human H431/14 LM cells assessed as reduction in cell viability incubated for 72 hrs by AlamarBlue staining based analysis; type: functional; conditions: dose 50-200 µM; method in brief: as §2
H517 [8] = assay: Cytotoxicity against human H517/15 RM cells assessed as reduction in cell viability incubated for 72 hrs by AlamarBlue staining based analysis; type: functional; conditions: dose 50-200 µM; method in brief: as §2
[9] = target: T2, Aldehyde dehydrogenase 1A1 (Homo sapiens, UniProt P00352); assay: Substrate activity at N-terminal-His6 tagged recombinant human ALDH1A1 at 10 uM […] by fluorimetric analysis relative to hexanal; type: ADME
T2 sequence (P00352 whole entry): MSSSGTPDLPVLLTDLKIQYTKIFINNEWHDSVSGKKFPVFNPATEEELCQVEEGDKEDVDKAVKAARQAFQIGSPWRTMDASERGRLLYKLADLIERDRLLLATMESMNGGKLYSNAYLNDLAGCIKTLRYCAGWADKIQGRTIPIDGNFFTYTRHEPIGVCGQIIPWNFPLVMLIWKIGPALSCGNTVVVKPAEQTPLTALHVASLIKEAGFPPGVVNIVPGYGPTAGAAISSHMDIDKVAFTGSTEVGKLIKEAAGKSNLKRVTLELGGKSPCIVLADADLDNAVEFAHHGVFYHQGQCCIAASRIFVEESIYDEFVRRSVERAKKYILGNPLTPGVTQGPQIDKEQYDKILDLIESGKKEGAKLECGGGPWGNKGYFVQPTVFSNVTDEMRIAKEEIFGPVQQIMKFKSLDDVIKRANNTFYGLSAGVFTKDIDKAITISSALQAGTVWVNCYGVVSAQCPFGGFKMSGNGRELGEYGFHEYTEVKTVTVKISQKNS
Method in brief: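 Compound at 10 μM used as substrate in place of hexanal. Buffer 50 mM HEPES, 0.5 mM EDTA, 0.5 mM DTT, pH 8.0, with 500 μM NAD+. NADH fluorescence (ex 340/em 460 nm). Activity given as % of that with 10 μM hexanal; mean ± SE.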

[10] = target: T3, Aldehyde dehydrogenase, dimeric NADP-preferring (Homo sapiens, UniProt P30838); assay: Substrate activity at N-terminal-His6 tagged recombinant human ALDH3A1 at 10 uM […] by fluorimetric analysis relative to 4-NBA; type: ADME
T3 sequence (P30838 whole entry): T1 sequence (whole entry)
Method in brief: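 Compound at 10 μM used as substrate in place of 4-NBA. Buffer 50 mM Tris–HCl, 5 mM DTT, pH 8.0, with 1 mM NADP+. NADPH fluorescence (ex 340/em 460 nm). Activity given as % of that with 10 μM 4-NBA; mean ± SE.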

H415 [11] = assay: Cytotoxicity against human H415/15 cells assessed as reduction in cell viability incubated for 72 hrs by AlamarBlue staining based analysis; type: functional; conditions: dose 50-200 µM; method in brief: as §2
H488 [12] = assay: Cytotoxicity against human H488/14 RM cells assessed as reduction in cell viability at 50 to 200 uM incubated for 72 hrs in presence of docetaxel by AlamarBlue staining based analysis; type: functional; conditions: dose 50-200 µM; method in brief: as §3
H431 [13] = assay: Cytotoxicity against human H431/14 LM cells assessed as reduction in cell viability at 50 to 200 uM incubated for 72 hrs in presence of docetaxel by AlamarBlue staining based analysis; type: functional; conditions: dose 50-200 µM; method in brief: as §3
[14] = target: T1, Aldehyde dehydrogenase, dimeric NADP-preferring (Homo sapiens); assay: Inhibition of N-terminal-His6 tagged recombinant human ALDH3A1 using 4-NBA as substrate in absence of NADP+ by fluorimetric analysis
Method in brief: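 The standard 5-min preincubation of enzyme with inhibitor was run without NADP+, and compared with preincubation including cofactor. Fluorimetric NADPH read-out; mean ± SE.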

Row | Compound | Activity [1] [%] | Activity (H488 [2]) | Activity (H568 [5]) | Activity (H431 [7]) | Activity (H517 [8]) | Activity (H415 [11]) | further results
1 | CCCN(CCC)c1ccc(C=O)cc1Br | < 15 | Dose-Dependent Effect | Dose-Dependent Effect | Dose-Dependent Effect | Dose-Dependent Effect | Dose-Dependent Effect | Activity (H415 [3]): Active; Activity (H568 [4]): Active; Activity (H517 [6]): Active; Activity [9]: 3.14%; Activity [10]: < 5%; Activity (H488 [12]): Active; Activity (H431 [13]): Active
2 | CCN(CC)c1ccc(C=O)cc1 | – | Dose-Dependent Effect | Dose-Dependent Effect | Dose-Dependent Effect | Dose-Dependent Effect | Dose-Dependent Effect | –
3 | CCCN(CCC)c1ccc(C=O)cc1[N+](=O)[O-] | < 15 | Dose-Dependent Effect | Dose-Dependent Effect | Dose-Dependent Effect | Dose-Dependent Effect | Dose-Dependent Effect | inhibition [14]: Active; Activity (H415 [3]): Active; Activity (H568 [4]): Active; Activity (H517 [6]): Active; Activity (H488 [12]): Active; Activity (H431 [13]): Active
4 | CCCN(CCC)c1ccc(C=O)cc1Cl | < 15 | – | – | – | – | – | –
5 | CCCN(CCC)c1ccc(C=O)cc1OC | – | – | – | – | – | – | IC50 (PC-3): 75 µM; IC50 (DU-145): 71 µM; IC50 (LNCaP): 50 µM

Now from value to molecule, other results behind:

Row | Activity [1] [%] | Compound | Activity (H488 [2]) | Activity (H568 [5]) | Activity (H431 [7]) | Activity (H517 [8]) | Activity (H415 [11]) | further results
6 | < 15 | CCCN(CCC)c1ccc(C=O)cc1C | – | – | – | – | – | IC50 (PC-3): 106 µM; IC50 (DU-145): 103 µM; IC50 (LNCaP): 61 µM
7 | < 15 | CCCN(CCC)c1ccc(C=O)cc1 | – | – | – | – | – | –
